# The list is not random: actives were taken first. Their share in the collection is about 2.1%.
# STEP block: blocks human striatal-enriched tyrosine phosphatase | recombinant STEP, OMFP fluorogenic substrate, fluorescence | inhibition, % at 20 µM | actives 0.25% (n = 360,000);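 active = inhibition at 20 µM, scaled per plate between control wells, above about 37%, limit read from the data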;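 also: 0% = DMSO with enzyme and substrate and 100% = substrate only without enzyme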
#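 material = STEP tyrosine phosphatase | reagent = fluorogenic phosphatase substrate OMFP at 25 µM final | doses = single compound dose of 20 µM, 1% DMSO final | schedule = 20 min reaction, room temperature, in the dark | measured by = fluorescence, 480/540 nm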
# SUMO1-SIM PPI: modulators of human SUMO1-mediated protein-protein interactions | actives 0.33% (n = 360,000) | inhibition, % at 20 µM | SUMO1 binding to a labelled peptide, TR-FRET, 1 h | AID 602429 | P63165; in the data active = inhibition above about 37%
# Scp-1 inhibitor: Scp-1 (human) phosphatase inhibition. inhibition, % at 20 µM. AID 493091. Q9GZU7. Recombinant Scp1, phosphopeptide, malachite green phosphate absorbance. actives 0.88% (n = 340,000);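 active = inhibition above about 50% at 20 µM, limit read from the data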;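 also: plate controls were DMSO wells with enzyme for no effect and wells lacking enzyme for full effect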
#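 Test system: SCP-1 phosphatase catalytic domain, residues 76-261 | Compound dosing: One concentration, 20 µM, with 1.0% DMSO | Schedule: 45 min room-temperature reaction, 5 min colour, 30 min stabiliser | Detection: Absorbance at 630 nm | Read-out basis: % inhibition of SCP-1 phosphate liberation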
# DNMT1 block: blocks human DNA methyltransferase DNMT1 | DNMT1 molecular beacon, Hinp1I cleavage, fluorescence | inhibition (reported as % activation of signal), % at 10 µM | actives 0.83% (n = 360,000); in the data active = inhibition above about 50%
# Target sequence (P26358 504-1616 limits assumed): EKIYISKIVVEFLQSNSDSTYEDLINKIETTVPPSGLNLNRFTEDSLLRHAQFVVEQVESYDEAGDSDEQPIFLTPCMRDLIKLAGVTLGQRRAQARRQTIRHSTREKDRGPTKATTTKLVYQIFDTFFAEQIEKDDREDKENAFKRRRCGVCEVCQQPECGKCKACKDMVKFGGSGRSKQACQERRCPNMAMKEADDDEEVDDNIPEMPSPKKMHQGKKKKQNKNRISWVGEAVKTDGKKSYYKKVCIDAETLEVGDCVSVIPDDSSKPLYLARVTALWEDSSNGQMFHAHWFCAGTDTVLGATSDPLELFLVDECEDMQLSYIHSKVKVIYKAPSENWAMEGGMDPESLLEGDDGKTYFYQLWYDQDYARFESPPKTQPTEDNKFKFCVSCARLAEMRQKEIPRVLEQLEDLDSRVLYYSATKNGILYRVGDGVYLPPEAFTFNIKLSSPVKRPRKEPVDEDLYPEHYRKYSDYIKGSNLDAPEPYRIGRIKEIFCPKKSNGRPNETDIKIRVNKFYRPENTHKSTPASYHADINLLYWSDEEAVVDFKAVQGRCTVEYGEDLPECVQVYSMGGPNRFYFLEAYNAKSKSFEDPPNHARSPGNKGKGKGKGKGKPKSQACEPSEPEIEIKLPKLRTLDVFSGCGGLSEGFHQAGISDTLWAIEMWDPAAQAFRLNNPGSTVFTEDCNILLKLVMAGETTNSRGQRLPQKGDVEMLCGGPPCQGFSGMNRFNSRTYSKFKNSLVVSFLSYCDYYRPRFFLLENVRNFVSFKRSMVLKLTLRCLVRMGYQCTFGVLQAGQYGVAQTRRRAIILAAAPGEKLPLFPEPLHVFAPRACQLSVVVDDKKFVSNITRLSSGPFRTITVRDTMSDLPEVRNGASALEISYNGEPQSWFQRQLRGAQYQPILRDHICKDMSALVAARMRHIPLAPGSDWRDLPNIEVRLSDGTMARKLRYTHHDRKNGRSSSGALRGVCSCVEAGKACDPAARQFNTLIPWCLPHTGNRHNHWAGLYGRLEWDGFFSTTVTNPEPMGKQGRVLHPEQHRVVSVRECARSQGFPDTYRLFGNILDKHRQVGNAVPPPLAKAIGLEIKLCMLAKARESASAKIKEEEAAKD
# GRK2 aptamer HTS: blocks RNA aptamer binding to human GRK2 | P25098 | bead flow cytometry, FAM-aptamer displacement from GRK2 | inhibition of aptamer binding, % at 10 µM | actives 0.59% (n = 330,000);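 active = inhibition of aptamer binding above 40%, roughly 3 SD of noise, on plates passing a quality check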;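 also: median bead fluorescence of bound FAM aptamer so fluorescent compounds give negative values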
# LMPTP block: LMPTP (human) inhibition; recombinant LMPTP-A, OMFP fluorogenic substrate, fluorescence intensity; inhibition, % at 20 µM; actives 0.22% (n = 360,000); AID 651560;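 active = compounds that cut the enzyme signal by at least half of the control window in the single-dose screen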;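 also: plate controls were DMSO wells with enzyme plus substrate for no effect and substrate without enzyme for full effect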
#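 Test system: LMPTP-A phosphatase enzyme. Amount: LMPTP-A at 0.625 nM final in the reaction. Reagent: OMFP substrate, 400 µM final. Times: 50 min at room temperature. Signal: endpoint fluorescence intensity from OMFP dephosphorylation. Read-out basis: % inhibition. Benchmarks: no-enzyme and uninhibited controls.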
# DNMT1 inh conf: confirmation of human DNMT1 inhibitors; shares compounds with DNMT1 block; DNMT1 molecular beacon HinP1I cleavage, fluorescence; inhibition, % at 10 µM; actives 8% (n = 2,300); AID 602385;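 active = average inhibition of at least 30% in the single-concentration confirmation test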
# DNMT1 interf: shows spectral interference in the DNMT1 beacon assay | shares compounds with DNMT1 block | DNMT1 molecular beacon spectral interference counterscreen, fluorescence 485/520 | activation (fluorescence interference), % at 10 µM | actives 1% (n = 2,300);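 active = activation of at least 30% at 10 µM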;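 also: DNMT1 catalytic domain with a HinP1I cleavage step and a FAM/dabcyl DNA beacon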
# Active calls of the source: *; nt = no result shown.
SMILES,STEP block,SUMO1-SIM PPI,Scp-1 inhibitor,DNMT1 block,GRK2 aptamer HTS,LMPTP block,DNMT1 inh conf,DNMT1 interf
O=[N+]([O-])c1ccc(/C=C/C2=NN(c3ccccc3)C(c3ccco3)C2)o1 (stereo not drawn),5,-16,79*,75*,nt,10,2,5
Cn1c(SCC(=O)c2cc(Cl)c(Cl)s2)nnc1-c1ccco1,31,15,10,52*,nt,30,8,5
CN(Cc1cnn(-c2ccccc2)c1)C(=O)c1cccc(S(=O)(=O)Nc2ccccc2F)c1,-2,9,nt,-3,nt,-1,nt,nt
N#CCCN(C(=O)COC(=O)COc1ccccc1Cc1ccccc1)c1ccccc1,-2,2,-14,60*,2,3,2,4
N=C1/C(=C\c2ccc(SCc3ccco3)o2)C(=O)N=C2SC=NN12,8,43*,32,106*,3,30,4,5
N#Cc1ccccc1S(=O)(=O)NC(=O)[C@H]1O[C@@H](n2cnc3c(N)ncnc32)[C@H](O)[C@@H]1O,-1,2,nt,84*,nt,-2,4,-1
COC(=O)C[C@@H]1C=C[C@@H](NS(=O)(=O)c2ccccc2OC)[C@@H](CO)O1,nt,4,nt,nt,nt,-1,nt,nt
CC1(C(=O)NS(=O)(=O)C2CC2)CCCN(C(=O)c2cccc(Cl)c2)C1 (stereo not drawn),-1,1,nt,65*,nt,-2,2,1
O=C(O)c1cc(N/N=C/c2cccc3ccccc23)ccc1Cl,0,7,-3,2,0,-1,nt,nt
CC1CCCN(C(=O)CSc2nnc(-c3ccncc3)n2C)C1 (stereo not drawn),3,3,-1,-1,4,-1,nt,nt
COc1c(F)c(F)c(C(=O)O)c(Nc2cccc(C)c2)c1F,-3,3,-8,14,1,-1,nt,nt
Cc1cc2nc(CN(C)C(=O)C3CCC(=O)N(C4CCCC4)C3)[nH]c2cc1C (stereo not drawn),0,4,nt,73*,nt,35,0,4
COc1cccc(-c2nnc3sc(-c4ccccc4)nn23)c1,1,-18,-11,-3,2,0,nt,nt
Cc1ccc(NC(=O)COC(=O)c2cc(C)nc3ccccc23)c([N+](=O)[O-])c1,0,-2,-1,64*,0,-1,0,2
COC(=O)[C@@]1(Sc2ccc(C)cc2)CC(=O)N(c2ccccc2)[C@@H]1c1ccccc1,nt,1,nt,nt,nt,2,nt,nt
CN(C)c1ccc(-c2ccnc3c2CC(C)(C(=O)NCC2CCOCC2)O3)cc1 (stereo not drawn),-2,-3,nt,59*,nt,-1,2,3
CC(C)(Oc1ccc(Cl)cc1)C(=O)O/N=C(\N)c1ccncc1,2,-1,-1,4,3,-1,nt,nt
Cc1cc(NC(=O)COC(=O)c2cnccn2)ccc1Br,1,3,-6,-10,1,-2,nt,nt
CCc1nc(Nc2ccc(OC)c(OC)c2)c2nnn(Cc3ccccc3Cl)c2n1,4,0,9,105*,0,5,2,6
CC(C)(C)NC(=O)NC(=O)COC(=O)CNS(=O)(=O)c1ccc(Br)cc1Cl,-3,-6,-1,0,1,0,nt,nt
CC(Nc1ccc(Br)cc1)C(=O)NC(=O)NC1CCCCC1 (stereo not drawn),-2,7,nt,-3,nt,1,nt,nt
CC1=CC2(C)C(C3C(C)=CC2(C)C(=O)C3(C)O)C(C)(O)C1=O (stereo not drawn),-2,0,-8,1,nt,0,nt,nt
COc1cc(OC)cc(-c2c(C#Cc3ccsc3)c3cc(-c4cccc5[nH]cc(C=O)c45)ccc3n2C)c1,-3,7,15,-9,1,4,nt,nt
CCO[C@@H]1OC(C(=O)NCc2nc3ccccc3[nH]2)=C[C@H](c2ccc(C(F)(F)F)cc2)[C@H]1CCCO,0,1,-3,17,1,1,nt,nt
Cn1ncn2c(=O)c3c(nc12)-c1ccccc1CC31CCCC1,2,6,-9,85*,1,1,1,3
SMILES,STEP block,SUMO1-SIM PPI,Scp-1 inhibitor,DNMT1 block,GRK2 aptamer HTS,LMPTP block,DNMT1 inh conf,DNMT1 interf
S=C(Nc1ccccc1Cl)NC1CCN(Cc2ccccc2)CC1,-2,-1,-3,-2,1,-1,nt,nt
Cc1onc(-c2ccccc2)c1C(=O)OCC(=O)N(C)c1ccccc1,-2,-1,-3,2,4,0,nt,nt
C/C=C/C=C/C(=O)N1CC2(CC(c3cccc(NC(=O)CCCCC)c3)=NO2)C[C@H]1C(N)=O (stereo partly drawn),-2,2,3,66*,4,0,5,1
CNc1cncc(-c2ccc(OC)c(OC)c2)n1,0,-25,nt,-1,nt,-4,nt,nt
O=C(CCN1C(=O)/C(=C/c2ccco2)SC1=S)Nc1ccc(O)cc1C(=O)O,35,40*,64*,71*,10,7,8,-3
C=CCNC(=S)NNC(=O)C(CCC(C)C)CC(C)O (stereo not drawn),-2,4,-14,0,0,-1,nt,nt
O=C(Nn1cnnc1)c1ccc(Cl)c(Cl)c1,-1,9,-6,0,1,-3,nt,nt
COc1ccc(NC(=O)COC(=O)c2c3c(nc4ccccc24)CCCC3)cc1Cl,-2,3,-4,-13,1,5,nt,nt
COc1cc(OC)cc(-c2cc3cc4c(cc3cn2)OCO4)c1,0,-5,-2,-13,0,3,nt,nt
O=C(Nc1ccccc1)Nc1cccc(C(F)(F)F)c1,-1,2,-9,8,0,0,nt,nt
COc1ccc(NC(=S)N2CCC(C(=O)c3ccc(C)cc3)CC2)cc1,3,5,-2,81*,0,1,2,3
CCOC(=O)c1cccc(NC(=O)CSc2nc3ccccc3c(=O)n2CC)c1,0,2,-2,-2,3,0,nt,nt
CCc1cccc(OCCCCN(CC)CC)c1,0,1,-5,55*,0,0,4,5
CCN(CC)C(=O)COC(=O)c1cc(-c2ccco2)nc2ccccc12,1,-5,82*,73*,nt,31,7,0
CNc1cccccc1=S,6,12,10,85*,8,58*,0,4
Cc1ccccc1-n1ncc2c1CC(C)(C)CC2NC(=O)c1snnc1C (stereo not drawn),1,10,-3,0,1,1,nt,nt

# High-throughput results: PubChem BioAssay, several laboratories
